{"source": "ChEMBL document CHEMBL2424590", "about": "“4-[18F]Fluoro-m-hydroxyphenethylguanidine: a radiopharmaceutical for quantifying regional cardiac sympathetic nerve density with positron emission tomography” (J Med Chem, 2013)", "key": {"[1]": {"assay": "Drug metabolism in rhesus macaque monkey spinal column assessed as fluorine-18 level at 5 to 6 mCi, iv after 90 mins by transaxial PET analysis", "format": "ADME, organism-based, Macaca mulatta", "conditions": "in vivo, 1.5 h; call rule not given here"}, "Heart": {"tested_on": "Heart", "assay": "Biodistribution in Sprague-Dawley rat heart at 20 to 120 uCi, iv after 60 mins by gamma counting analysis", "format": "ADME, organism-based", "conditions": "in vivo, 1 h", "in_short": "(§1)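 Sprague-Dawley rats (280–330 g), 2 male and 2 female per time point (5, 30, 60, 120 min), under light isoflurane, received a tail-vein bolus of 20–120 μCi tracer in 0.05–0.10 mL isotonic 60 mM sodium phosphate, pH 5.4. Tissues were weighed and gamma-counted. Decay-corrected dpm/g was normalized to injected dpm per kg body weight (%ID·kg/g).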"}, "Blood": {"tested_on": "Blood", "assay": "Drug uptake in rhesus macaque monkey whole blood at 0.1 mCi after 10 to 85 mins by gamma counting analysis", "format": "ADME, tissue-based, Macaca mulatta"}, "Testes [2]": {"tested_on": "Testes", "assay": "Biodistribution in Sprague-Dawley rat testes at 20 to 120 uCi, iv after 60 mins by gamma counting analysis", "format": "ADME, organism-based, Testis", "conditions": "in vivo, 1 h", "in_short": "(§2)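 Male and female rats (2 per sex per time point, 280–330 g) under light isoflurane given tail-vein bolus of 20–120 μCi tracer in 0.05–0.10 mL isotonic 60 mM sodium phosphate, pH 5.4. Tissues sampled at 5, 30, 60 or 120 min, weighed and gamma-counted. Decay-corrected dpm per gram normalised to injected dpm and body weight, given as %ID·kg/g.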"}, "[3]": {"assay": "Drug uptake in rhesus macaque monkey adrenal glands 5 to 6 mCi, iv after 90 mins by PET analysis in presence of desipramine", "format": "ADME, organism-based, Macaca mulatta, Adrenal gland", "conditions": "in vivo, 1.5 h"}, "Muscle tissue [4]": {"tested_on": "Muscle tissue", "assay": "Biodistribution in Sprague-Dawley rat muscle at 20 to 120 uCi, iv after 120 mins by gamma counting analysis", "format": "ADME, organism-based", "conditions": "in vivo, 2 h", "in_short": "as §1"}, "Lung [5]": {"tested_on": "Lung", "assay": "Biodistribution in Sprague-Dawley rat lung at 20 to 120 uCi, iv after 30 mins by gamma counting analysis", "format": "ADME, organism-based", "conditions": "in vivo, 0.5 h", "in_short": "as §1"}, "Rattus norvegicus [6]": {"tested_on": "Rattus norvegicus", "assay": "Biodistribution in Sprague-Dawley rat eyeballs at 20 to 120 uCi, iv after 60 mins by gamma counting analysis", "format": "ADME, organism-based, Eyeball of camera-type eye", "conditions": "in vivo, 1 h", "in_short": "as §1"}, "Spleen [7]": {"tested_on": "Spleen", "assay": "Biodistribution in Sprague-Dawley rat spleen at 20 to 120 uCi, iv after 120 mins by gamma counting analysis", "format": "ADME, organism-based", "conditions": "in vivo, 2 h", "in_short": "as §1"}, "Brain [8]": {"tested_on": "Brain", "assay": "Biodistribution in Sprague-Dawley rat brain at 20 to 120 uCi, iv after 120 mins by gamma counting analysis", "format": "ADME, organism-based", "conditions": "in vivo, 2 h", "in_short": "as §1"}, "Rattus norvegicus [9]": {"tested_on": "Rattus norvegicus", "assay": "Biodistribution in Sprague-Dawley rat uterus at 20 to 120 uCi, iv after 120 mins by gamma counting analysis", "format": "ADME, organism-based", "conditions": "in vivo, 2 h", "in_short": "as §2"}, "[10]": {"assay": "Drug uptake in rhesus macaque monkey cortex 5 to 6 mCi, iv after 90 mins by PET analysis", "format": "ADME, organism-based, Macaca mulatta", "conditions": "in vivo, 1.5 h"}, "Lung [11]": {"tested_on": "Lung", "assay": "Biodistribution in Sprague-Dawley rat lung at 20 to 120 uCi, iv after 5 mins by gamma counting analysis", "format": "ADME, organism-based", "conditions": "in vivo", "in_short": "as §1"}, "Muscle tissue [12]": {"tested_on": "Muscle tissue", "assay": "Biodistribution in Sprague-Dawley rat muscle at 20 to 120 uCi, iv after 30 mins by gamma counting analysis", "format": "ADME, organism-based", "conditions": "in vivo, 0.5 h", "in_short": "as §1"}, "Brain [13]": {"tested_on": "Brain", "assay": "Biodistribution in Sprague-Dawley rat brain at 20 to 120 uCi, iv after 5 mins by gamma counting analysis", "format": "ADME, organism-based", "conditions": "in vivo", "in_short": "as §1"}, "Bone": {"tested_on": "Bone", "assay": "Biodistribution in Sprague-Dawley rat bone at 20 to 120 uCi, iv after 5 mins by gamma counting analysis", "format": "ADME, organism-based, Bone element", "conditions": "in vivo", "in_short": "as §1"}, "Rattus norvegicus [14]": {"tested_on": "Rattus norvegicus", "assay": "Biodistribution in Sprague-Dawley rat stomach at 20 to 120 uCi, iv after 120 mins by gamma counting analysis", "format": "ADME, organism-based", "conditions": "in vivo, 2 h", "in_short": "as §2"}, "Kidney": {"tested_on": "Kidney", "assay": "Biodistribution in Sprague-Dawley rat kidney at 20 to 120 uCi, iv after 30 mins by gamma counting analysis", "format": "ADME, organism-based", "conditions": "in vivo, 0.5 h", "in_short": "as §1"}, "Testes [15]": {"tested_on": "Testes", "assay": "Biodistribution in Sprague-Dawley rat testes at 20 to 120 uCi, iv after 30 mins by gamma counting analysis", "format": "ADME, organism-based, Testis", "conditions": "in vivo, 0.5 h", "in_short": "as §2"}, "Lung [16]": {"tested_on": "Lung", "assay": "Biodistribution in Sprague-Dawley rat lung at 20 to 120 uCi, iv after 120 mins by gamma counting analysis", "format": "ADME, organism-based", "conditions": "in vivo, 2 h", "in_short": "as §1"}, "Spleen [17]": {"tested_on": "Spleen", "assay": "Biodistribution in Sprague-Dawley rat spleen at 20 to 120 uCi, iv after 5 mins by gamma counting analysis", "format": "ADME, organism-based", "conditions": "in vivo", "in_short": "as §2"}, "[18]": {"assay": "Drug uptake in rhesus macaque monkey liver at 5 to 6 mCi, iv after 90 mins by PET analysis", "format": "ADME, organism-based, Macaca mulatta", "conditions": "in vivo, 1.5 h"}}, "data": [{"smiles": "N=C(N)NCCc1ccc([18F])c(O)c1", "values": [{"measurement": "Drug metabolism", "setting": "[1]", "result": "Active"}, {"measurement": "Drug uptake", "setting": "Heart", "result": 0.526, "unit": "%IDKg/g"}, {"measurement": "SUV", "setting": "Blood", "result": 3.6}, {"measurement": "Drug uptake", "setting": "Testes [2]", "result": 0.008, "unit": "%IDKg/g"}, {"measurement": "Drug uptake", "setting": "[3]", "result": "Not Active"}, {"measurement": "Drug uptake", "setting": "Muscle tissue [4]", "result": 0.015, "unit": "% ID/g"}, {"measurement": "Drug uptake", "setting": "Lung [5]", "result": 0.136, "unit": "%IDKg/g"}, {"measurement": "Drug uptake", "setting": "Rattus norvegicus [6]", "result": 0.041, "unit": "%IDKg/g"}, {"measurement": "Drug uptake", "setting": "Spleen [7]", "result": 0.235, "unit": "%IDKg/g"}, {"measurement": "Drug uptake", "setting": "Brain [8]", "result": 0.001, "unit": "%IDKg/g"}, {"measurement": "Drug uptake", "setting": "Rattus norvegicus [9]", "result": 0.081, "unit": "%IDKg/g"}, {"measurement": "Drug uptake", "setting": "[10]", "result": "Active"}, {"measurement": "Drug uptake", "setting": "Lung [11]", "result": 0.267, "unit": "%IDKg/g"}, {"measurement": "Drug uptake", "setting": "Muscle tissue [12]", "result": 0.025, "unit": "%ID·kg/g"}, {"measurement": "Drug uptake", "setting": "Brain [13]", "result": 0.004, "unit": "%IDKg/g"}, {"measurement": "Drug uptake", "setting": "Bone", "result": 0.06, "unit": "%ID·kg/g"}, {"measurement": "Drug uptake", "setting": "Rattus norvegicus [14]", "result": 0.089, "unit": "%IDKg/g"}, {"measurement": "Drug uptake", "setting": "Kidney", "result": 0.183, "unit": "%IDKg/g"}, {"measurement": "Drug uptake", "setting": "Testes [15]", "result": 0.01, "unit": "%IDKg/g"}, {"measurement": "Drug uptake", "setting": "Lung [16]", "result": 0.036, "unit": "%IDKg/g"}, {"measurement": "Drug uptake", "setting": "Spleen [17]", "result": 0.268, "unit": "%IDKg/g"}, {"measurement": "Drug uptake", "setting": "[18]", "result": "Not Active"}]}]}
